Reference: ChEMBL document CHEMBL3098013, “Novel pyrazole integrated 1,3,4-oxadiazoles: synthesis, characterization and antimicrobial evaluation” (2014)
Values after ≈ are worked out from the molar mass of the structure shown.

Key:
Format in all cases: functional
Fusarium oxysporum [1] = test: Antimicrobial activity against Fusarium oxysporum MTCC 284 at 100 ug/ml after 48 hrs by disc diffusion method; details: MTCC 284, 48 h, read-out: DIZ
Method in brief: (§1)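 Agar diffusion read-out is the diameter of the inhibition zone in mm. Each test was run in six replicates and reported as mean ± standard deviation, taken from at least three determinations.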

Fusarium verticillioides [2] = test: Antimicrobial activity against Fusarium moniliforme MTCC 156 at 100 ug/ml after 48 hrs by disc diffusion method; details: MTCC 156, 48 h, read-out: DIZ; method in brief: as §1
Fusarium verticillioides [3] = test: Antimicrobial activity against Fusarium moniliforme MTCC 156 at 50 ug/ml after 48 hrs by disc diffusion method; details: MTCC 156, 48 h, read-out: DIZ; method in brief: as §1
Klebsiella pneumoniae [4] = test: Antimicrobial activity against Klebsiella pneumoniae MTCC 3384 after 24 hrs by microdilution method; details: MTCC 3384, 24 h
Method in brief: (§2)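 The minimal inhibitory concentration was determined by dilution, alongside minimal bactericidal concentration for bacterial strains and minimal fungicidal concentration for fungal strains. Tests were run in six replicates, and the value is the mean of at least three determinations.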

Klebsiella pneumoniae [5] = test: Antimicrobial activity against Klebsiella pneumoniae MTCC 3384 at 100 ug/ml after 24 hrs by disc diffusion method; details: MTCC 3384, 24 h, read-out: DIZ; method in brief: as §1
Fusarium oxysporum [6] = test: Antimicrobial activity against Fusarium oxysporum MTCC 284 after 48 hrs by microdilution method; details: MTCC 284, 48 h; method in brief: as §2
Staphylococcus aureus [7] = test: Antimicrobial activity against Staphylococcus aureus MTCC 96 at 100 ug/ml after 24 hrs by disc diffusion method; details: MTCC 96, 24 h, read-out: DIZ; method in brief: as §1
Aspergillus flavus [8] = test: Antimicrobial activity against Aspergillus flavus MTCC 873 at 50 ug/ml after 48 hrs by disc diffusion method; details: MTCC 873, 48 h, read-out: DIZ; method in brief: as §1
Escherichia coli [9] = test: Antimicrobial activity against Escherichia coli MTCC 724 after 24 hrs by microdilution method; details: MTCC 724, 24 h; method in brief: as §2
Escherichia coli [10] = test: Antimicrobial activity against Escherichia coli MTCC 724 at 100 ug/ml after 24 hrs by disc diffusion method; details: MTCC 724, 24 h, read-out: DIZ; method in brief: as §1
Klebsiella pneumoniae [11] = test: Antimicrobial activity against Klebsiella pneumoniae MTCC 3384 at 50 ug/ml after 24 hrs by disc diffusion method; details: MTCC 3384, 24 h, read-out: DIZ; method in brief: as §1
Bacillus cereus [12] = test: Antimicrobial activity against Bacillus cereus MTCC 8372 at 100 ug/ml after 24 hrs by disc diffusion method; details: MTCC 8372, 24 h, read-out: DIZ; method in brief: as §1
Aspergillus niger [13] = test: Antimicrobial activity against Aspergillus niger MTCC 281 at 100 ug/ml after 48 hrs by disc diffusion method; details: MTCC 281, 48 h, read-out: DIZ; method in brief: as §1
Bacillus cereus [14] = test: Antimicrobial activity against Bacillus cereus MTCC 8372 at 50 ug/ml after 24 hrs by disc diffusion method; details: MTCC 8372, 24 h, read-out: DIZ; method in brief: as §1
Escherichia coli [15] = test: Antimicrobial activity against Escherichia coli MTCC 724 at 50 ug/ml after 24 hrs by disc diffusion method; details: MTCC 724, 24 h, read-out: DIZ; method in brief: as §1
Fusarium verticillioides [16] = test: Antimicrobial activity against Fusarium moniliforme MTCC 156 after 48 hrs by microdilution method; details: MTCC 156, 48 h; method in brief: as §2
Aspergillus flavus [17] = test: Antimicrobial activity against Aspergillus flavus MTCC 873 at 100 ug/ml after 48 hrs by disc diffusion method; details: MTCC 873, 48 h, read-out: DIZ; method in brief: as §1
Aspergillus flavus [18] = test: Antimicrobial activity against Aspergillus flavus MTCC 873 after 48 hrs by microdilution method; details: MTCC 873, 48 h; method in brief: as §2
Staphylococcus aureus [19] = test: Antimicrobial activity against Staphylococcus aureus MTCC 96 at 50 ug/ml after 24 hrs by disc diffusion method; details: MTCC 96, 24 h, read-out: DIZ; method in brief: as §1
Aspergillus niger [20] = test: Antimicrobial activity against Aspergillus niger MTCC 281 at 50 ug/ml after 48 hrs by disc diffusion method; details: MTCC 281, 48 h, read-out: DIZ; method in brief: as §1
Fusarium oxysporum [21] = test: Antimicrobial activity against Fusarium oxysporum MTCC 284 at 50 ug/ml after 48 hrs by disc diffusion method; details: MTCC 284, 48 h, read-out: DIZ; method in brief: as §1
Aspergillus niger [22] = test: Antimicrobial activity against Aspergillus niger MTCC 281 after 48 hrs by microdilution method; details: MTCC 281, 48 h; method in brief: as §2
Bacillus cereus [23] = test: Antimicrobial activity against Bacillus cereus MTCC 8372 after 24 hrs by microdilution method; details: MTCC 8372, 24 h; method in brief: as §2
Staphylococcus aureus [24] = test: Antimicrobial activity against Staphylococcus aureus MTCC 96 after 24 hrs by microdilution method; details: MTCC 96, 24 h; method in brief: as §2

MIC (Klebsiella pneumoniae [4]) [µg/mL] | MIC (Fusarium oxysporum [6]) [µg/mL] | MIC (Escherichia coli [9]) [µg/mL] | MIC (Fusarium verticillioides [16]) [µg/mL] | Structure (SMILES) | zone of inhibition at 100 µg/mL (Fusarium oxysporum [1]) [mm] | zone of inhibition at 100 µg/mL (Fusarium verticillioides [2]) [mm] | zone of inhibition at 50 µg/mL (Fusarium verticillioides [3]) [mm] | MBC (Klebsiella pneumoniae [4]) [µg/mL] | zone of inhibition at 100 µg/mL (Klebsiella pneumoniae [5]) [mm] | MFC (Fusarium oxysporum [6]) [µg/mL] | zone of inhibition at 100 µg/mL (Staphylococcus aureus [7]) [mm] | zone of inhibition at 50 µg/mL (Aspergillus flavus [8]) [mm] | MBC (Escherichia coli [9]) [µg/mL] | zone of inhibition at 100 µg/mL (Escherichia coli [10]) [mm] | zone of inhibition at 50 µg/mL (Klebsiella pneumoniae [11]) [mm] | zone of inhibition at 100 µg/mL (Bacillus cereus [12]) [mm] | zone of inhibition at 100 µg/mL (Aspergillus niger [13]) [mm] | zone of inhibition at 50 µg/mL (Bacillus cereus [14]) [mm] | zone of inhibition at 50 µg/mL (Escherichia coli [15]) [mm] | MFC (Fusarium verticillioides [16]) [µg/mL] | further results
30 (≈ 108 µM) | 55 (≈ 198 µM) | 35 (≈ 126 µM) | 45 (≈ 162 µM) | Cc1c(C(=O)O)c(-c2ccccc2)nn1-c1ccccc1 | 5 | 5 | 6 | 240 (≈ 862 µM) | 6 | 295 (≈ 1060 µM) | 8 | 5 | 280 (≈ 1010 µM) | 8 | 4 | 8 | 6 | 4 | 3 | 270 (≈ 970 µM) | zone of inhibition at 100 µg/mL (Aspergillus flavus [17]): 8 mm; MFC (Aspergillus flavus [18]): 300 µg/mL (≈ 1080 µM); MIC (Aspergillus flavus [18]): 55 µg/mL (≈ 198 µM); zone of inhibition at 50 µg/mL (Staphylococcus aureus [19]): 2 mm; zone of inhibition at 50 µg/mL (Aspergillus niger [20]): 4 mm; zone of inhibition at 50 µg/mL (Fusarium oxysporum [21]): 3 mm; MFC (Aspergillus niger [22]): 280 µg/mL (≈ 1010 µM); MIC (Aspergillus niger [22]): 50 µg/mL (≈ 180 µM); MBC (Bacillus cereus [23]): 250 µg/mL (≈ 898 µM); MIC (Bacillus cereus [23]): 30 µg/mL (≈ 108 µM); MBC (Staphylococcus aureus [24]): 250 µg/mL (≈ 898 µM); MIC (Staphylococcus aureus [24]): 40 µg/mL (≈ 144 µM)
25 (≈ 59 µM) | 40 (≈ 94.5 µM) | 25 (≈ 59 µM) | 45 (≈ 106 µM) | Cc1c(-c2nnc(-c3ccccc3)o2)c(-c2ccc([N+](=O)[O-])cc2)nn1-c1ccccc1 | 10 | 14 | 5 | 180 (≈ 425 µM) | 12 | 280 (≈ 661 µM) | 18 | 6 | 190 (≈ 449 µM) | 18 | 9 | 20 | 12 | 14 | 9 | 275 (≈ 649 µM) | zone of inhibition at 100 µg/mL (Aspergillus flavus [17]): 14 mm; MFC (Aspergillus flavus [18]): 290 µg/mL (≈ 685 µM); MIC (Aspergillus flavus [18]): 50 µg/mL (≈ 118 µM); zone of inhibition at 50 µg/mL (Staphylococcus aureus [19]): 10 mm; zone of inhibition at 50 µg/mL (Aspergillus niger [20]): 8 mm; zone of inhibition at 50 µg/mL (Fusarium oxysporum [21]): 8 mm; MFC (Aspergillus niger [22]): 290 µg/mL (≈ 685 µM); MIC (Aspergillus niger [22]): 40 µg/mL (≈ 94.5 µM); MBC (Bacillus cereus [23]): 150 µg/mL (≈ 354 µM); MIC (Bacillus cereus [23]): 20 µg/mL (≈ 47.2 µM); MBC (Staphylococcus aureus [24]): 150 µg/mL (≈ 354 µM); MIC (Staphylococcus aureus [24]): 20 µg/mL (≈ 47.2 µM)
35 (≈ 79.8 µM) | 25 (≈ 57 µM) | 35 (≈ 79.8 µM) | 55 (≈ 125 µM) | COc1ccc(-c2nn(-c3ccccc3)c(C)c2-c2nnc(-c3ccccc3)o2)cc1OC | 24 | 8 | 6 | 250 (≈ 570 µM) | 9 | 220 (≈ 502 µM) | 13 | 5 | 220 (≈ 502 µM) | 20 | 6 | 16 | 11 | 8 | 14 | 290 (≈ 661 µM) | zone of inhibition at 100 µg/mL (Aspergillus flavus [17]): 8 mm; MFC (Aspergillus flavus [18]): 275 µg/mL (≈ 627 µM); MIC (Aspergillus flavus [18]): 45 µg/mL (≈ 103 µM); zone of inhibition at 50 µg/mL (Staphylococcus aureus [19]): 6 mm; zone of inhibition at 50 µg/mL (Aspergillus niger [20]): 3 mm; zone of inhibition at 50 µg/mL (Fusarium oxysporum [21]): 15 mm; MFC (Aspergillus niger [22]): 275 µg/mL (≈ 627 µM); MIC (Aspergillus niger [22]): 40 µg/mL (≈ 91.2 µM); MBC (Bacillus cereus [23]): 230 µg/mL (≈ 525 µM); MIC (Bacillus cereus [23]): 35 µg/mL (≈ 79.8 µM); MBC (Staphylococcus aureus [24]): 235 µg/mL (≈ 536 µM); MIC (Staphylococcus aureus [24]): 40 µg/mL (≈ 91.2 µM)
